TNAP act hiacc = TNAP activators at high phosphate acceptor level, primary screen, biochemical, luminescence, uHTS. Alkaline phosphatase, tissue-nonspecific isozyme (Homo sapiens), P05186. purified TNAP, CDP-star luminescence, 1 M DEA, 30 min; stronger effect = higher value; 0 = EDTA background, 1 = DMSO-only activity. activation factor at 20 µM. 200,000 tested, under 10 active. AID 1136, 2008;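 active = activation factor at least 2 at 20 µM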
Target sequence (P05186 whole entry, looked up): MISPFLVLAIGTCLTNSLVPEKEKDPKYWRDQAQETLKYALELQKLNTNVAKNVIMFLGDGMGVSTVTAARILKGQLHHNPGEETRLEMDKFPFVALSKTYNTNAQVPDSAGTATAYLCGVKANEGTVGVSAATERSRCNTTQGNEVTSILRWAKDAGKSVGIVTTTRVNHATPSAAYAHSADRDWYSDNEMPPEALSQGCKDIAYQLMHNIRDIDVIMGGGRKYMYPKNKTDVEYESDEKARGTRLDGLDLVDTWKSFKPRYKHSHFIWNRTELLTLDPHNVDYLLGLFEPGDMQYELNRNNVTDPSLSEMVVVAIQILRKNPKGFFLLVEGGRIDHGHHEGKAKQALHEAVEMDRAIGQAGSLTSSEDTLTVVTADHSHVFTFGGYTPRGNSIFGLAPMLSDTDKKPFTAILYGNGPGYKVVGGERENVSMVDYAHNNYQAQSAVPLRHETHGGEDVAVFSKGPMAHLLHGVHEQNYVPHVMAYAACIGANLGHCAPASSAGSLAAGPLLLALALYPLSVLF
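Assay system: human TNAP; Input: enzyme diluted 1/800 final; Reagent: CDP-star luminogenic substrate at 100 µM final; Timing: 30 min, room temperature; Signal: luminescence; Evaluation: TNAP activation factor scaled between EDTA and DMSO control wells.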
TNAP inh hi DEA = human TNAP enzyme inhibitors, primary screen, biochemical, luminescent, high phosphate acceptor level, uHTS | 0.03% of 200,000 active | inhibition, % at 20 µM | purified TNAP, CDP-star luminescence, 1 M DEA | Alkaline phosphatase, tissue-nonspecific isozyme (Homo sapiens), P05186;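 active = over 50% inhibition of tissue-nonspecific alkaline phosphatase at 20 µM in the single-dose screen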;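 also: plate controls were DMSO wells for no effect and EDTA-quenched wells as full inhibition for full effect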
Insulin prom inh = inhibitors of insulin promoter-driven GFP, primary screen, imaging, TRM-6 cells, eGFP reporter, cell count. reporter expression induced with tamoxifen. 0.9% of 130,000 active. inhibition, % at 2 µM;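 active = inhibition above the mean plus 3 SD, with well images judged a real hit on visual review, cut at about 60% in these data, passing the limit was not always enough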
TNAP inh no acc = human TNAP enzyme inhibitors, primary screen, biochemical, luminescent, no phosphate acceptor, uHTS | AID 1012, 2008 | 0.26% of 200,000 active | inhibition, % at 20 µM | purified TNAP, CDP-star luminescence, 30 min;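 active = tissue-nonspecific alkaline phosphatase inhibition above about 50% at 20 µM in the single-dose screen, limit read from the data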;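 also: 0% = DMSO negative control and 100% = EDTA positive control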
Efa HMGR inh = inhibitors of E. faecalis class II HMGR, primary screen, biochemical, Enterococcus faecalis. HMG-CoA reductase (Enterococcus faecalis, mvaE). 0.41% of 190,000 active. purified E. faecalis HMGR, NADPH absorbance 340 nm kinetic. inhibition, % at 10 µM;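 active = inhibition above a set limit, the median over all tested compounds plus 3 SD, cut at about 9.5% in these data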;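 also: enzyme runs in reverse so mevalonate oxidation gives rising NADPH absorbance; 0% = complete reaction with DMSO and 100% = background rate lacking mevalonate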
* hit, by the source's call. This is a sample that favours compounds with a hit; in the whole collection about 1.2% have one here.

For CC(C)Oc1cccc(C(=O)C2CCCN(Cc3cccn3-c3ccccn3)C2)c1 (stereo unspecified) the results were TNAP act hiacc 1.1, TNAP inh hi DEA -6, TNAP inh no acc -7 and Efa HMGR inh -2.
CCOC(=O)C1=C(O)/C(=C\c2ccc(CNC(=O)C(=O)Nc3ccc(C)c(C)c3)o2)N=C1C was read as TNAP act hiacc 1, TNAP inh hi DEA 0, Insulin prom inh 28, TNAP inh no acc -6 and Efa HMGR inh 0.
Cc1ccc(S(=O)(=O)CCC(=O)OCc2ccccc2F)cc1 was read as TNAP act hiacc 1, TNAP inh hi DEA 0, TNAP inh no acc -2 and Efa HMGR inh -1.
`Cc1nc2nc(N)nn2c(C)c1C/C=C/c1ccccc1` gave TNAP act hiacc 1, TNAP inh hi DEA -5, TNAP inh no acc -15 and Efa HMGR inh 0.
For O=C(c1ccc([N+](=O)[O-])cc1)N1CCSC1c1ccccc1Cl (stereo unspecified) the results were TNAP act hiacc 1, TNAP inh hi DEA 0, Insulin prom inh -6, TNAP inh no acc 0 and Efa HMGR inh 11*.
For CCOC(=O)Nc1ccc2c(c1)N(C(=O)N1CCN(C)CC1)c1ccccc1S2 the results were TNAP act hiacc 1, TNAP inh hi DEA -2, TNAP inh no acc -2 and Efa HMGR inh 3.
Screening Nc1n[nH]c(-c2ccc(Br)cc2)c1Cl returned TNAP act hiacc 1, TNAP inh hi DEA -3, Insulin prom inh -21, TNAP inh no acc 81* and Efa HMGR inh 2.
Screening COc1ccc(-n2nnnc2SCC(=O)c2ccc3c(c2)OCCO3)cc1 returned TNAP act hiacc 1, TNAP inh hi DEA -1, Insulin prom inh 79*, TNAP inh no acc -9 and Efa HMGR inh -1.
For O=C1NN(c2ccccc2)C(=O)/C1=C\c1ccc(-c2cc([N+](=O)[O-])ccc2O)o1 the results were TNAP act hiacc 0.6, TNAP inh hi DEA 44, TNAP inh no acc 52* and Efa HMGR inh 1.
Screening Cc1nc2c([nH]c3ccccc32)c(=O)n1N returned TNAP act hiacc 1, TNAP inh hi DEA -3, Insulin prom inh 100*, TNAP inh no acc -10 and Efa HMGR inh -3.
For O=C(c1ccco1)N1CCN(C(=O)c2cc(-c3ccncc3)nc3ccc(Br)cc23)CC1 the results were Insulin prom inh 6.
For CCN(CC)C(=O)CSc1nc2ncccc2[nH]1 the results were TNAP act hiacc 1, TNAP inh hi DEA -4, Insulin prom inh 35, TNAP inh no acc 49 and Efa HMGR inh -4.
CCCCN(CCCC)C(=O)C[n+]1cccc(/C=N/O)c1 was read as TNAP act hiacc 1, TNAP inh hi DEA -3, Insulin prom inh 71*, TNAP inh no acc -3 and Efa HMGR inh -1.
For CC(C)c1nnc(NC(=O)C2CCCCC2)s1 the results were TNAP act hiacc 1, TNAP inh hi DEA -3, TNAP inh no acc -6 and Efa HMGR inh 0.
For CCOC(=O)c1sc2nc(C)cc(C)c2c1N the results were TNAP act hiacc 0.9, TNAP inh hi DEA 7, Insulin prom inh 77*, TNAP inh no acc -2 and Efa HMGR inh -1.
Screening Cc1cc(C)nc(Sc2ncnc(N)c2[N+](=O)[O-])n1 returned TNAP act hiacc 1.1, TNAP inh hi DEA -6, TNAP inh no acc -12 and Efa HMGR inh 0.
O=c1c(-c2ccccc2)n[nH]c2ccccc12 was read as TNAP act hiacc 1.1, TNAP inh hi DEA -6, Insulin prom inh 15, TNAP inh no acc -8 and Efa HMGR inh -1.
`COc1ccc(N2CCN(C(=O)CNS(=O)(=O)c3ccc(C)cc3)CC2)cc1` gave TNAP act hiacc 1, TNAP inh hi DEA -2, Insulin prom inh -6, TNAP inh no acc -12 and Efa HMGR inh -4.
